Source: ChEMBL document CHEMBL4828740, “Discovery of Quinoxaline-Based P1-P3 Macrocyclic NS3/4A Protease Inhibitors with Potent Activity against Drug-Resistant Hepatitis C Virus Variants” (J Med Chem, 2021)

Assays:
Hepatitis C virus [1] = assay: Antiviral activity against HCV genotype 1b infected in human Huh7 cells incubated for 96 hrs by luciferase assay; type: functional, organism-based, Hepacivirus hominis; conditions: Huh-7, 96 h
In short: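 Con1 (GT-1b) luciferase reporter replicon carrying the H77 (GT-1a) NS3 protease region, either WT or with A156T or D168A introduced by megaprimer mutagenesis. Cured Huh7 cells grown in DMEM with 10% heat-inactivated FBS and 0.1 mM non-essential amino acids. Cells electroporated with replicon RNA and kept with serially diluted inhibitor.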

Hepatitis C virus [2] = assay: Antiviral activity against HCV genotype 1b harboring D168A mutant infected in human Huh7 cells incubated for 96 hrs by luciferase assay; type: functional, organism-based, Hepacivirus hominis; conditions: subtype 1b, Huh-7, 96 h
In short: (§1)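 Con1 (GT-1b) luciferase reporter replicon carrying the H77 (GT-1a) NS3 protease region, with the mutation introduced by megaprimer site-directed mutagenesis. Cured Huh7 cells were grown in DMEM with 10% heat-inactivated FBS and 0.1 mM non-essential amino acids, electroporated with replicon RNA transcripts, and kept with serially diluted inhibitor. EC50 was taken directly from the inhibition curves.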

Hepatitis C virus [3] = assay: Antiviral activity against HCV genotype 3a infected in human Huh7.5 cells incubated for 72 hrs by luciferase assay; type: functional, organism-based, Hepacivirus hominis; conditions: subtype 3a, Huh7.5, 72 h
In short: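 Huh7.5 cells stably harboring the GT-3a replicon S52/SG-Feo SHI, seeded at 8,000 cells/well. Cells lysed in 1X Passive Lysis Buffer and luciferase activity measured. EC50 taken from drug inhibition curves.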

[4] = biological target: T1, Hepatitis C virus serine protease, NS3/NS4A (Hepatitis C virus, UniProt A3EZI9+D2K2A8); assay: Inhibition of HCV GT-3a NS3/4a protease using Ac-DE-D(Edans)-EE-Abu-c-[COO]-AS-K(Dabcy1)-NH2 preincubated for 1 hr followed by substrate addition; type: protein-complex assay, Hepatitis C virus subtype 3a
[5] = biological target: T1, Hepatitis C virus serine protease, NS3/NS4A; assay: Inhibition of HCV GT-1a NS3/4a protease using Ac-DE-D(Edans)-EE-Abu-c-[COO]-AS-K(Dabcy1)-NH2 preincubated for 1 hr followed by substrate addition; type: protein complex, Hepatitis C virus subtype 1a
Hepatitis C virus [6] = assay: Antiviral activity against HCV genotype 1b harboring A156T mutant infected in human Huh7 cells incubated for 96 hrs by luciferase assay; type: functional, organism-based, Hepacivirus hominis; conditions: subtype 1b, Huh-7, 96 h; in short: as §1

CC(C)(C)[C@@H]1NC(=O)O[C@@H]2CCC[C@H]2OC/C=C/C(F)(F)c2nc3ccccc3nc2O[C@@H]2C[C@@H](C(=O)N[C@]3(C(=O)NS(=O)(=O)C4(C)CC4)C[C@H]3C(F)F)N(C2)C1=O
EC50 (Hepatitis C virus [1]): 0.2 nM | EC50 (Hepatitis C virus [2]): 0.2 nM | EC50 (Hepatitis C virus [3]): 30 nM

COc1ccc2nc(C)c(O[C@@H]3C[C@H]4C(=O)N[C@]5(C(=O)NS(=O)(=O)C6(C)CC6)C[C@H]5/C=C/CCCCC[C@H](NC(=O)O[C@H](C)C(F)(F)F)C(=O)N4C3)nc2c1
Ki [4]: 122 nM | Ki [5]: 1.1 nM | EC50 (Hepatitis C virus [1]): 0.5 nM | EC50 (Hepatitis C virus [6]): 18 nM | EC50 (Hepatitis C virus [2]): 2.5 nM | EC50 (Hepatitis C virus [3]): 260 nM

COc1ccc2nc(C)c(O[C@@H]3C[C@H]4C(=O)N[C@]5(C(=O)NS(=O)(=O)C6(C)CC6)C[C@H]5/C=C/CCCCC[C@H](NC(=O)O[C@@H]5CCC[C@H]5F)C(=O)N4C3)nc2c1
Ki [4]: 216 nM | Ki [5]: 2.3 nM | EC50 (Hepatitis C virus [1]): 0.4 nM | EC50 (Hepatitis C virus [6]): 12 nM | EC50 (Hepatitis C virus [2]): 43 nM

COc1ccc2nc(O[C@@H]3C[C@H]4C(=O)N[C@]5(C(=O)NS(=O)(=O)C6(C)CC6)C[C@H]5/C=C/CCCCC[C@H](NC(=O)OC(C)(C)C)C(=O)N4C3)c(C(F)(F)F)nc2c1
Ki [4]: 230 nM | Ki [5]: 5.8 nM | EC50 (Hepatitis C virus [1]): 0.9 nM | EC50 (Hepatitis C virus [6]): 12 nM | EC50 (Hepatitis C virus [2]): 4.7 nM

COc1ccc2nc(C)c(O[C@@H]3C[C@H]4C(=O)N[C@]5(C(=O)NS(=O)(=O)C6(C)CC6)C[C@H]5/C=C/CCCCC[C@H](NC(=O)OC5C[C@@H]6C[C@@H]6C5)C(=O)N4C3)nc2c1 (stereo not given in full)
Ki [4]: 39 nM | Ki [5]: 0.5 nM | EC50 (Hepatitis C virus [1]): 0.1 nM | EC50 (Hepatitis C virus [6]): 5.3 nM | EC50 (Hepatitis C virus [2]): 0.5 nM | EC50 (Hepatitis C virus [3]): 900 nM

COc1ccc2nc(C)c(O[C@@H]3C[C@H]4C(=O)N[C@]5(C(=O)NS(=O)(=O)C6(C)CC6)C[C@H]5/C=C/CCCCC[C@H](NC(=O)OCC5(C(F)(F)F)CC5)C(=O)N4C3)nc2c1
Ki [4]: 230 nM | Ki [5]: 0.9 nM | EC50 (Hepatitis C virus [1]): 0.1 nM | EC50 (Hepatitis C virus [6]): 5.6 nM | EC50 (Hepatitis C virus [2]): 1.4 nM | EC50 (Hepatitis C virus [3]): 330 nM

COc1ccc2nc(O[C@@H]3C[C@H]4C(=O)N[C@]5(C(=O)NS(=O)(=O)C6(C)CC6)C[C@H]5/C=C/CCCCC[C@H](NC(=O)O[C@@H](C)C5CC5)C(=O)N4C3)c(C(F)(F)F)nc2c1
Ki [4]: 412 nM | Ki [5]: 10 nM | EC50 (Hepatitis C virus [1]): 3.3 nM | EC50 (Hepatitis C virus [6]): 18 nM | EC50 (Hepatitis C virus [2]): 18 nM

COc1ccc2nc(O[C@@H]3C[C@H]4C(=O)N[C@]5(C(=O)NS(=O)(=O)C6(C)CC6)C[C@H]5/C=C/CCCCC[C@H](NC(=O)O[C@H](C)C(F)(F)F)C(=O)N4C3)c(C(F)(F)F)nc2c1
Ki [4]: 490 nM | Ki [5]: 2.8 nM | EC50 (Hepatitis C virus [1]): 1.6 nM | EC50 (Hepatitis C virus [6]): 30 nM | EC50 (Hepatitis C virus [2]): 7.3 nM

COc1ccc2nc(O[C@@H]3C[C@H]4C(=O)N[C@]5(C(=O)NS(=O)(=O)C6(C)CC6)C[C@H]5/C=C/CCCCC[C@H](NC(=O)OC5CCC5)C(=O)N4C3)c(C(F)(F)F)nc2c1
Ki [4]: 870 nM | Ki [5]: 8.5 nM | EC50 (Hepatitis C virus [1]): 1.8 nM | EC50 (Hepatitis C virus [6]): 9.6 nM | EC50 (Hepatitis C virus [2]): 50 nM

COc1ccc2nc(O[C@@H]3C[C@H]4C(=O)N[C@]5(C(=O)NS(=O)(=O)C6(C)CC6)C[C@H]5/C=C/CCCCC[C@H](NC(=O)OC5C[C@@H]6C[C@@H]6C5)C(=O)N4C3)c(C(F)(F)F)nc2c1 (stereo not given in full)
Ki [4]: 170 nM | Ki [5]: 0.2 nM | EC50 (Hepatitis C virus [6]): 70 nM | EC50 (Hepatitis C virus [2]): 2.1 nM

CCC(CC)OC(=O)N[C@H]1CCCCC/C=C/[C@@H]2C[C@@]2(C(=O)NS(=O)(=O)C2(C)CC2)NC(=O)[C@@H]2C[C@@H](Oc3nc4ccc(OC)cc4nc3C(F)(F)F)CN2C1=O
Ki [4]: 840 nM | Ki [5]: 4.6 nM | EC50 (Hepatitis C virus [1]): 4.1 nM | EC50 (Hepatitis C virus [6]): 85 nM | EC50 (Hepatitis C virus [2]): 17 nM

CCC(C)(C)OC(=O)N[C@H]1CCCCC/C=C/[C@@H]2C[C@@]2(C(=O)NS(=O)(=O)C2(C)CC2)NC(=O)[C@@H]2C[C@@H](Oc3nc4ccc(OC)cc4nc3C(F)(F)F)CN2C1=O
Ki [4]: 240 nM | Ki [5]: 2.7 nM | EC50 (Hepatitis C virus [1]): 1.5 nM | EC50 (Hepatitis C virus [6]): 10 nM | EC50 (Hepatitis C virus [2]): 11 nM

COc1ccc2nc(C)c(O[C@@H]3C[C@H]4C(=O)N[C@]5(C(=O)NS(=O)(=O)C6(C)CC6)C[C@H]5/C=C/CCCCC[C@H](NC(=O)OC5(C)CCCC5)C(=O)N4C3)nc2c1
Ki [4]: 150 nM | Ki [5]: 1.8 nM | EC50 (Hepatitis C virus [1]): 3.7 nM | EC50 (Hepatitis C virus [6]): 49 nM | EC50 (Hepatitis C virus [2]): 4.7 nM

COc1ccc2nc(O[C@@H]3C[C@H]4C(=O)N[C@]5(C(=O)NS(=O)(=O)C6(C)CC6)C[C@H]5/C=C/CCCCC[C@H](NC(=O)OC5(C)CCC5)C(=O)N4C3)c(C(F)(F)F)nc2c1
Ki [4]: 283 nM | Ki [5]: 4.9 nM | EC50 (Hepatitis C virus [1]): 1.6 nM | EC50 (Hepatitis C virus [6]): 26 nM | EC50 (Hepatitis C virus [2]): 58 nM

COc1ccc2nc(O[C@@H]3C[C@H]4C(=O)N[C@]5(C(=O)NS(=O)(=O)C6(C)CC6)C[C@H]5/C=C/CCCCC[C@H](NC(=O)OC5(C)CCCC5)C(=O)N4C3)c(C(F)(F)F)nc2c1
Ki [4]: 161 nM | Ki [5]: 0.9 nM | EC50 (Hepatitis C virus [1]): 5.8 nM | EC50 (Hepatitis C virus [6]): 70 nM | EC50 (Hepatitis C virus [2]): 16 nM

COc1ccc2nc(C)c(O[C@@H]3C[C@H]4C(=O)N[C@]5(C(=O)NS(=O)(=O)C6(C)CC6)C[C@H]5/C=C/CCCCC[C@H](NC(=O)OC5CCCCC5)C(=O)N4C3)nc2c1
Ki [4]: 145 nM | Ki [5]: 0.9 nM | EC50 (Hepatitis C virus [1]): 0.2 nM | EC50 (Hepatitis C virus [6]): 6.8 nM | EC50 (Hepatitis C virus [2]): 3 nM

COc1ccc2nc(O[C@@H]3C[C@H]4C(=O)N[C@]5(C(=O)NS(=O)(=O)C6(C)CC6)C[C@H]5/C=C/CCCCC[C@H](NC(=O)O[C@@H](C)C(F)(F)F)C(=O)N4C3)c(C(F)(F)F)nc2c1
Ki [4]: 580 nM | Ki [5]: 7.7 nM | EC50 (Hepatitis C virus [1]): 5.6 nM | EC50 (Hepatitis C virus [6]): 75 nM | EC50 (Hepatitis C virus [2]): 18 nM

COc1ccc2nc(O[C@@H]3C[C@H]4C(=O)N[C@]5(C(=O)NS(=O)(=O)C6(C)CC6)C[C@H]5/C=C/CCCCC[C@H](NC(=O)OC5CCCC5)C(=O)N4C3)c(C(F)(F)F)nc2c1
Ki [4]: 433 nM | Ki [5]: 8.1 nM | EC50 (Hepatitis C virus [1]): 3.2 nM | EC50 (Hepatitis C virus [6]): 45 nM | EC50 (Hepatitis C virus [2]): 6.2 nM

COc1ccc2nc(O[C@@H]3C[C@H]4C(=O)N[C@]5(C(=O)NS(=O)(=O)C6(C)CC6)C[C@H]5/C=C/CCCCC[C@H](NC(=O)OCC5(C)CC5(F)F)C(=O)N4C3)c(C(F)(F)F)nc2c1 (stereo not given in full)
Ki [4]: 336 nM | Ki [5]: 2.1 nM | EC50 (Hepatitis C virus [1]): 2.7 nM | EC50 (Hepatitis C virus [6]): 130 nM | EC50 (Hepatitis C virus [2]): 8.5 nM

COc1ccc2nc(C)c(O[C@@H]3C[C@H]4C(=O)N[C@]5(C(=O)NS(=O)(=O)C6(C)CC6)C[C@H]5/C=C/CCCCC[C@H](NC(=O)OCC5(C)CC5(F)F)C(=O)N4C3)nc2c1 (stereo not given in full)
Ki [4]: 100 nM | Ki [5]: 3.1 nM | EC50 (Hepatitis C virus [1]): 0.3 nM | EC50 (Hepatitis C virus [6]): 8.3 nM | EC50 (Hepatitis C virus [2]): 2.1 nM

COc1ccc2nc(C)c(O[C@@H]3C[C@H]4C(=O)N[C@]5(C(=O)NS(=O)(=O)C6(C)CC6)C[C@H]5/C=C/CCCCC[C@H](NC(=O)OC(C)(C)C(F)(F)F)C(=O)N4C3)nc2c1
Ki [4]: 66 nM | Ki [5]: 2.6 nM | EC50 (Hepatitis C virus [1]): 0.8 nM | EC50 (Hepatitis C virus [6]): 3.3 nM | EC50 (Hepatitis C virus [3]): 160 nM

COc1ccc2nc(O[C@@H]3C[C@H]4C(=O)N[C@]5(C(=O)NS(=O)(=O)C6(C)CC6)C[C@H]5/C=C/CCCCC[C@H](NC(=O)OC5CC5)C(=O)N4C3)c(C(F)(F)F)nc2c1
Ki [4]: 522 nM | Ki [5]: 14 nM | EC50 (Hepatitis C virus [1]): 2 nM | EC50 (Hepatitis C virus [6]): 36 nM | EC50 (Hepatitis C virus [2]): 14 nM

COc1ccc2nc(C)c(O[C@@H]3C[C@H]4C(=O)N[C@]5(C(=O)NS(=O)(=O)C6(C)CC6)C[C@H]5/C=C/CCCCC[C@H](NC(=O)OC5CCC5)C(=O)N4C3)nc2c1
Ki [4]: 110 nM | Ki [5]: 0.3 nM | EC50 (Hepatitis C virus [1]): 0.1 nM | EC50 (Hepatitis C virus [6]): 3.4 nM | EC50 (Hepatitis C virus [2]): 2.7 nM
